For data set [1], the target named is T1, Death-associated protein kinase 1 (Homo sapiens, UniProt P53355). Put plainly: Inhibition of human DAPK1 (1 to 363 residues) using KKLNRTLSFAEPG as substrate after 120 mins in presence of 100 uM [gamma-33P]-ATP by filtration method. In outline:
(§1)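 Dose-response curves were run at 1, 10 and 100 μM ATP, giving an IC50 at each ATP level; Ki was calculated.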
Target sequence in this assay (P53355 whole entry, the tested form may be a part): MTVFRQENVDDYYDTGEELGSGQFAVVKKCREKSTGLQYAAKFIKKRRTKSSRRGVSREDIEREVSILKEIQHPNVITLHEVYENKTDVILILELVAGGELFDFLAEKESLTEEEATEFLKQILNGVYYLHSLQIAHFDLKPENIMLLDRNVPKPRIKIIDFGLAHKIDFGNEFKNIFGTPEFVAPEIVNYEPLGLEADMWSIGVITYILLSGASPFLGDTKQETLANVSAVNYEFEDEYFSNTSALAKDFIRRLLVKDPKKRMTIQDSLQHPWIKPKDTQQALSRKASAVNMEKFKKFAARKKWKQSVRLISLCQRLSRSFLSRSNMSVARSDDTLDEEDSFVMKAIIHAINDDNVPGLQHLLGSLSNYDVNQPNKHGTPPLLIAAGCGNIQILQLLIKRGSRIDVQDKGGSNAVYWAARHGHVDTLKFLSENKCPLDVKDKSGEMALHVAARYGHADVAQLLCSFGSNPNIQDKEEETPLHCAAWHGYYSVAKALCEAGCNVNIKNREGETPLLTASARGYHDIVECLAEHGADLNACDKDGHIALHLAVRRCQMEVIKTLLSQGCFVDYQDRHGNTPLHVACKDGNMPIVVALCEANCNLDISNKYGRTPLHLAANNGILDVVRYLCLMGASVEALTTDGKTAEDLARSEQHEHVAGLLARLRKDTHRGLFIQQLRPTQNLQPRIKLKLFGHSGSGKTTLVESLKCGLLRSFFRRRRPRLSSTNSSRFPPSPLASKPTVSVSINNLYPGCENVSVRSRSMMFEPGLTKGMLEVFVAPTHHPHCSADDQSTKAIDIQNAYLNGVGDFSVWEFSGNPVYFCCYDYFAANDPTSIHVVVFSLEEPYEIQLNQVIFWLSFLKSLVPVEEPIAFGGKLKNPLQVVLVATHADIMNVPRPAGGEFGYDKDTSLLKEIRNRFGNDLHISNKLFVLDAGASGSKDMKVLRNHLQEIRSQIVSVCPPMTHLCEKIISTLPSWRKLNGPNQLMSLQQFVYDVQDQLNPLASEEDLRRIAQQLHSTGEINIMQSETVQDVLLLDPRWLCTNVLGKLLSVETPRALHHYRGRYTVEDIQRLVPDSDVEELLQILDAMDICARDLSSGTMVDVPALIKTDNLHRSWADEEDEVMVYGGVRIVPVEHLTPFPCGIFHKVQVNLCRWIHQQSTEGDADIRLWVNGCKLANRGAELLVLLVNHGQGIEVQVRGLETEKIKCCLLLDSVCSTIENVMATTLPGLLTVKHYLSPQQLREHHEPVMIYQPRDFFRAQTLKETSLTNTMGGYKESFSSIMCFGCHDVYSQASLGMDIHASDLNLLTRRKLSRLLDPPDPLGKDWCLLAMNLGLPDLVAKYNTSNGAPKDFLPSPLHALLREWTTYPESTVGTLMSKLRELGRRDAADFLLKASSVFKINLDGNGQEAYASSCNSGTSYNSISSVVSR

In data set [2] the target is T2, Macrophage colony-stimulating factor 1 receptor (Homo sapiens, UniProt P07333). As to the kind of experiment: Inhibition of human CSF1R using poly[Glu:Tyr] (4:1) as substrate after 120 mins in presence of 100 uM [gamma-33P]-ATP by filtration method. The method, boiled down:
(§2)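 CSF1R radiometric kinase assay with dose-response curves at 1, 10 and 100 μM ATP. IC50 was calculated at each ATP concentration, and Ki was derived.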

Data set [3] deals with T1, Death-associated protein kinase 1. Put plainly: Inhibition of human DAPK1 (1 to 363 residues) using KKLNRTLSFAEPG as substrate after 120 mins in presence of 1 uM [gamma-33P]-ATP by filtration method. In outline:
as §1
Target sequence in this assay (P53355 whole entry, the tested form may be a part): as above

In data set [4] the target is Tyrosine-protein kinase Lyn (Homo sapiens) (UniProt P07948). As to the kind of experiment: Inhibition of human LYN at 10 uM using poly[Glu:Tyr] (4:1) as substrate after 120 mins [gamma-33P]-ATP by filtration method. In outline: (§3)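 Radiometric kinase selectivity panel of 47 kinases, with compound at 10 μM. Data are means ± SD of two independent experiments.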
The target in data set [5] is T1, Death-associated protein kinase 1. Put plainly: Inhibition of human DAPK1 (1 to 363 residues) at 10 uM using KKLNRTLSFAEPG as substrate after 120 mins in presence of 10 uM [gamma-33P]-ATP by filtration method relative to control. The method, boiled down: (§4)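 Radiometric HotSpot assay measuring substrate phosphorylation directly, with 10 μM ATP. Single-dose screen at 10 μM in duplicate, reported as mean % inhibition from two independent experiments.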
Target sequence in this assay (P53355 whole entry, looked up, the tested form may be a part): as the sequence (P53355 whole entry, the tested form may be a part) above

Data set [6] in a line: Cytotoxicity against LPS-stimulated mouse BV2 cells assessed as cell viability at 10 uM after 24 hrs by MTT assay relative to control. Format: cell-based, BV-2. Conditions: read-out: Activity. In outline: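 BV-2 cell viability was measured in the presence of compound together with LPS and expressed relative to control. Values are means ± SD of five independent experiments.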
(Formazan colour is commonly taken as a measure of viable cells.)

For data set [7], the target named is T2, Macrophage colony-stimulating factor 1 receptor. Put plainly: Inhibition of human CSF1R at 10 uM using poly[Glu:Tyr] (4:1) as substrate after 120 mins in presence of 10 uM [gamma-33P]-ATP by filtration method relative to control. In outline:
as §4

Data set [8] shares this target. Put plainly: Inhibition of human CSF1R using poly[Glu:Tyr] (4:1) as substrate after 120 mins in presence of 1 uM [gamma-33P]-ATP by filtration method. In outline:
as §2

Data set [9] concerns the target T3, Serine/threonine-protein kinase 17A (Homo sapiens) (UniProt Q9UEE5).
T3 sequence (whole entry): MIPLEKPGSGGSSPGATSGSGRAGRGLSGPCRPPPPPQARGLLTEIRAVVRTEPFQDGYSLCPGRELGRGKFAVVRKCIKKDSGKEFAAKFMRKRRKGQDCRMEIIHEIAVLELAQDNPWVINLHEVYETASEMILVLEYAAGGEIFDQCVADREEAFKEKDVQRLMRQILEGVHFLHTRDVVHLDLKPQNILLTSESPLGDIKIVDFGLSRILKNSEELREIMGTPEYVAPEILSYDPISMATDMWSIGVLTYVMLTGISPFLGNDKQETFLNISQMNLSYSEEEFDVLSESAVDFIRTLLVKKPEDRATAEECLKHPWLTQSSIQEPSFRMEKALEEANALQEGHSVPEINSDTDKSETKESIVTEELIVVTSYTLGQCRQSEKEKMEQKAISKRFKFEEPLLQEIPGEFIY
As to the kind of experiment: Inhibition of human DRAK1 at 10 uM using KKLNRTLSFAEPG as substrate after 120 mins [gamma-33P]-ATP by filtration method. The method, boiled down: as §3

Data set [10] deals with Death-associated protein kinase 3 (Homo sapiens) (UniProt O43293). As to the kind of experiment: Inhibition of human DAPK3 at 10 uM using KKLNRTLSFAEPG as substrate after 120 mins [gamma-33P]-ATP by filtration method. The method, boiled down: as §3
Data set [11] addresses T1, Death-associated protein kinase 1. As to the kind of experiment: Inhibition of human DAPK1 (1 to 363 residues) using KKLNRTLSFAEPG as substrate after 120 mins [gamma-33P]-ATP by filtration method. In outline:
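Radiometric HotSpot assay with direct measurement of phosphorylated substrate at 10 μM ATP. IC50 was taken from a duplicate 10-dose series, 3-fold dilutions starting at 20 μM, reported as mean.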
Target sequence in this assay (P53355 whole entry, the tested form may be a part): as the sequence (P53355 whole entry, the tested form may be a part) above

The target of data set [12] is Platelet-derived growth factor receptor alpha (Homo sapiens) (UniProt P16234). As to the kind of experiment: Inhibition of human PDGFRalpha at 10 uM using poly[Glu:Tyr] (4:1) as substrate after 120 mins [gamma-33P]-ATP by filtration method. The method, boiled down:
as §3

The test system of another data set is BV-2. As to the kind of experiment: Anti-neuroinflammatory activity in mouse BV2 cells assessed as inhibition of LPS-stimulated NO production at 10 uM preincubated for 1 hr followed by LPS stimulation for 23 hrs by Griess reagent based assay relative to control. Format: functional. In outline:
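Mouse BV-2 microglia were stimulated with LPS, with or without compound at 10 μM, and NO production was measured. Values are means ± SD of five independent experiments.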
(The Griess reaction detects nitrite, a stable product of nitric oxide.)

Data set [13] deals with T1, Death-associated protein kinase 1. As to the kind of experiment: Inhibition of DAPK1 in HEK293 tau-BiFC cells assessed as reduction in forskolin-induced tau aggregation after 48 hrs by Hoechst staining based HCS analysis. Format: cell-based. In outline:
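HEK293 tau-BiFC cells were given forskolin (30 μM) and compound in a 5-dose series (1, 2, 4, 8, 16 μM) for 48 h. BiFC fluorescence was quantified and a cellular IC50 was derived from the series.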
Target sequence in this assay (P53355 whole entry, the tested form may be a part): as the sequence (P53355 whole entry, the tested form may be a part) above

Data set [14] has as its target T2, Macrophage colony-stimulating factor 1 receptor. Put plainly: Inhibition of human CSF1R using poly[Glu:Tyr] (4:1) as substrate after 120 mins in presence of [gamma-33P]-ATP by filtration method.
Data set [15] concerns the target T1, Death-associated protein kinase 1. Put plainly: Inhibition of DAPK1 in HEK293 tau-BiFC cells assessed as reduction in forskolin-induced tau aggregation at 10 uM after 48 hrs by Hoechst staining based HCS analysis. Format: cell-based. In outline: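 HEK293 cells expressing tau-BiFC were exposed to compounds at 50, 10 and 1 μM with forskolin (30 μM) as the tau aggregation activator for 48 h. BiFC fluorescence intensity was quantified as the read-out. Data are mean ± SD.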
Target sequence in this assay (P53355 whole entry, looked up, the tested form may be a part): as the sequence (P53355 whole entry, the tested form may be a part) above

For data set [16], the target named is Leucine-rich repeat serine/threonine-protein kinase 2 (Homo sapiens) (UniProt Q5S007). Put plainly: Inhibition of human LRRK2 at 10 uM using RLGRDKYKTLRQIRQ as substrate after 120 mins [gamma-33P]-ATP by filtration method. The method, boiled down: as §3
For data set [17], the target named is Platelet-derived growth factor receptor beta (Homo sapiens) (UniProt P09619). As to the kind of experiment: Inhibition of human PDGFRbeta at 10 uM using poly[Glu:Tyr] (4:1) as substrate after 120 mins [gamma-33P]-ATP by filtration method. In outline: as §3
For data set [18], the target named is Serine/threonine-protein kinase pim-1 (Homo sapiens) (UniProt P11309). As to the kind of experiment: Inhibition of human PIM1 at 10 uM using KKRNRTLTK as substrate after 120 mins [gamma-33P]-ATP by filtration method. In outline: as §3
The target of data set [19] is Death-associated protein kinase 2 (Homo sapiens) (UniProt Q9UIK4). Put plainly: Inhibition of human DAPK2 at 10 uM using KKLNRTLSFAEPG as substrate after 120 mins [gamma-33P]-ATP by filtration method. In outline:
as §3

The source made the active and inactive calls. The rule behind the calls is not given here. A value given as a limit tells only on which side of the number the result lay.

T2 sequence (P07333 whole entry): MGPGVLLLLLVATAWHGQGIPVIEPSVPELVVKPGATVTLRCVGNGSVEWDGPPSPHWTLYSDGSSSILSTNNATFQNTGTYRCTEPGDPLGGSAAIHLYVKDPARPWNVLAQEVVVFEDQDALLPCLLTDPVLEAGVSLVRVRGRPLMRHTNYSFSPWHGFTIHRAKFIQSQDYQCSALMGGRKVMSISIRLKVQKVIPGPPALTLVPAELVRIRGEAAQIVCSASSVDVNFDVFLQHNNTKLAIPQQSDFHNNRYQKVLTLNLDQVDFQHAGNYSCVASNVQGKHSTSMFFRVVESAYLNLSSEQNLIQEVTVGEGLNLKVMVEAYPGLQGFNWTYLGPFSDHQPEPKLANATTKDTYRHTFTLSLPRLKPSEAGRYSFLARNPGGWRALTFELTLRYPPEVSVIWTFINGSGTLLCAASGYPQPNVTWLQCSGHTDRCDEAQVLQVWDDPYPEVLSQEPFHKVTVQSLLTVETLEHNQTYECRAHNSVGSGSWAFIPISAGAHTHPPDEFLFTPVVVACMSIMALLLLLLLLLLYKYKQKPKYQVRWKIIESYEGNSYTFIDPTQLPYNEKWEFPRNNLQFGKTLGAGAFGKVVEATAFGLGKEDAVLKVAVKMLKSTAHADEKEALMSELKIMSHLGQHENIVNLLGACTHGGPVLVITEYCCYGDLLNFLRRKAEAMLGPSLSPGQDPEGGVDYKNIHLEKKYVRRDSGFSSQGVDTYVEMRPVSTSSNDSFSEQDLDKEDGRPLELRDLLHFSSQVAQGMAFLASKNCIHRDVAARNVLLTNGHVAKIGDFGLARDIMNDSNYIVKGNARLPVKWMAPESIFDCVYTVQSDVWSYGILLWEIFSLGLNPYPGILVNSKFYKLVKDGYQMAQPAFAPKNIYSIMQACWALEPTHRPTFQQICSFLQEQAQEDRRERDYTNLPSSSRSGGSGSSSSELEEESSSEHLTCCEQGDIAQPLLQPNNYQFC
Tyrosine-protein kinase Lyn (Homo sapiens), sequence (P07948 2-512 limits assumed): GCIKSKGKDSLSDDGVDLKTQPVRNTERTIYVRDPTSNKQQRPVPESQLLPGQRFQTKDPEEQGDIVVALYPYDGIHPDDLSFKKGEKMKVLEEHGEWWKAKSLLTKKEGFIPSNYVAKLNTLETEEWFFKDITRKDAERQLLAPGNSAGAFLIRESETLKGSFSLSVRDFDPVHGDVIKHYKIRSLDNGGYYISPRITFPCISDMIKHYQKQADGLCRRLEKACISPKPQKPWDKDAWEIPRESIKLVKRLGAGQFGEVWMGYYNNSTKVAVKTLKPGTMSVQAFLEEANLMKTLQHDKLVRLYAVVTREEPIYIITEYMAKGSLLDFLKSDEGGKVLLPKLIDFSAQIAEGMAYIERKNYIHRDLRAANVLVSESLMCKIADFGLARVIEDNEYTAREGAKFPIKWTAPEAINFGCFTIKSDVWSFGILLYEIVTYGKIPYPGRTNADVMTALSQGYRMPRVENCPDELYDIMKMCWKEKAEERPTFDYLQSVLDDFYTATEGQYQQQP
Death-associated protein kinase 2 (Homo sapiens), sequence (Q9UIK4 whole entry, looked up): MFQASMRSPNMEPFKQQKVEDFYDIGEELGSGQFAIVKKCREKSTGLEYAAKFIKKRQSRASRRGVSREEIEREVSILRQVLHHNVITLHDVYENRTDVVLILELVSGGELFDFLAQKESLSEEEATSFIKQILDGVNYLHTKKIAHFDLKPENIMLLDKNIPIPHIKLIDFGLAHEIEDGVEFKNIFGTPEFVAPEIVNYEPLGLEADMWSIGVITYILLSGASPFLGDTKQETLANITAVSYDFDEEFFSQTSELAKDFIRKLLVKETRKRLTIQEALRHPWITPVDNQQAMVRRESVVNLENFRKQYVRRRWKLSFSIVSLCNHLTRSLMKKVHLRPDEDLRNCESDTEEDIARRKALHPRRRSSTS

In the case of `COc1ccc(Oc2nc(Nc3ccc(N4CCOCC4)nc3)ncc2NC(=O)c2cc(OC)cc(OC)c2)cc1`, the IC50 – broadly, the midpoint of a concentration-inhibition curve – in data set [1] was 920 nM; in [2] it was 273 nM; in [3] it was 2890 nM; in data set [8] it was 69 nM; in [13], 5000 nM. The inhibition entry in data set [4] and in data set [15] was “Active” in each case. Also, the inhibition (as a rule, the relative decrease from the control value, in per cent) in data set [5] worked out at 66.2%; in [7] it was 77.9%. Besides, in data set [6], the viability at 24 h, 10 µM was above 92%. The inhibition entry in data set [9], in data set [10], in data set [12], in data set [16], in data set [17] and in [18] was “inactive” each time. The inhibition result in data set [19] was “inactive”. The results for the Ki in data set [11] and in [14] were 581 nM and 129 nM, respectively. In addition, the inhibition at 10 µM in the data set with BV-2 was 55%.

Values taken from ChEMBL document CHEMBL4382221, “First-in-class DAPK1/CSF1R dual inhibitors: Discovery of 3,5-dimethoxy-N-(4-(4-methoxyphenoxy)-2-((6-morpholinopyridin-3-yl)amino)pyrimidin-5-yl)benzamide as a potential anti-tauopathies agent” (Eur J Med Chem, 2019).
